Activity calls are given as the source filed them. The rule behind the calls is not given here.
Legend:
MV4-11 [1] = assay: Induction of apoptosis in human MV4-11 cells assessed as increase in cleaved PARP level at 1 to 2 uM after 24 hrs by Western blot method; assay type: functional, cell-based
In short: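 MV4-11 (1,500,000/well) or PC-3 (300,000/well) grown 12 h, then treated 24 h at 1 and 2 μM, with 5 μM SAHA as reference. RIPA lysis, sonication and centrifugation, BCA normalization. NuPAGE 4–12% Bis-Tris gel in MES, transfer, primary antibodies 1/1000 overnight at 4 °C. Actin as loading control.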

MV4-11 [2] = assay: Cell cycle arrest in human MV4-11 cells assessed as accumulation at G1/S phase at 0.5 uM after 24 hrs by propidium iodide staining based flow cytometry; assay type: functional
Histone deacetylase 5 = Histone deacetylase 5 (Homo sapiens, UniProt Q9UQL6); assay: Inhibition of recombinant human HDAC5 expressed in baculovirus expression system using Boc-Lys(trifluoroacetyl)-AMC as substrate preincubated for 1 hr followed by substrate addition measured after 2 hrs by fluorescence assay
Chain of Histone deacetylase 5 (Q9UQL6 whole entry): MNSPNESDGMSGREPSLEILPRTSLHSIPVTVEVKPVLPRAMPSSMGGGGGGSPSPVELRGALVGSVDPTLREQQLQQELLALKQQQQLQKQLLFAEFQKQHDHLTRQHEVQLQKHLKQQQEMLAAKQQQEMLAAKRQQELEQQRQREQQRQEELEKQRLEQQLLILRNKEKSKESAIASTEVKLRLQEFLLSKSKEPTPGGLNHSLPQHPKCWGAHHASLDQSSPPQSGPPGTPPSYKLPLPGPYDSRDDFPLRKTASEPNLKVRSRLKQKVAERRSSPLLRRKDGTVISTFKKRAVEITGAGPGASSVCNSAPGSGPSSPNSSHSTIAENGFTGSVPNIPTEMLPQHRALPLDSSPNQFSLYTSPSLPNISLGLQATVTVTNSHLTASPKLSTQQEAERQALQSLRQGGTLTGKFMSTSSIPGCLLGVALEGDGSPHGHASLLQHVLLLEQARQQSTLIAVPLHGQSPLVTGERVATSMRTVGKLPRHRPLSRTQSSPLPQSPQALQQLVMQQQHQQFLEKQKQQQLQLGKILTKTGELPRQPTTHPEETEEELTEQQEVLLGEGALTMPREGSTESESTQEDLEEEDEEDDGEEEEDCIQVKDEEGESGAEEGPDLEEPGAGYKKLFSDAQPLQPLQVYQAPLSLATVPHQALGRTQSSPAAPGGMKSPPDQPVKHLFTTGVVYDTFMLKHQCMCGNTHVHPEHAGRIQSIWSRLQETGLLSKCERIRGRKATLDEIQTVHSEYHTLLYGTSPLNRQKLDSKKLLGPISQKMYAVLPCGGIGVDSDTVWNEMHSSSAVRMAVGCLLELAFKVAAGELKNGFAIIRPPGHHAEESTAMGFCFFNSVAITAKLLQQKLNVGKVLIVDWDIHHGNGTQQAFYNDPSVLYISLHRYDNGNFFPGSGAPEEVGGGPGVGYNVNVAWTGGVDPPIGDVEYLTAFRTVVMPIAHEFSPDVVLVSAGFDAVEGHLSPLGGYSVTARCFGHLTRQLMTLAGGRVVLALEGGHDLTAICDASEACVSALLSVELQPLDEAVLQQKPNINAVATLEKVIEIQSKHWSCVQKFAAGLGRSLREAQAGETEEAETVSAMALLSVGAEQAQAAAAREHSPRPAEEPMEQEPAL
In short: (§1)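 Recombinant HDAC incubated with serial compound dilutions at 30 °C for 1 h. Reaction run 2 h at 30 °C, stopped with developer containing trypsin and TSA. Fluorescence read after 30 min at 360/460 nm. Inhibition relative to control wells; IC50 from variable-slope fit.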

PC-3 = assay: Cell cycle arrest in human PC3 cells assessed as accumulation at G2/M phase up to 2 uM after 24 hrs by propidium iodide staining based flow cytometry; assay type: functional
[3] = target: T1, Protein deacetylase HDAC6 (Homo sapiens, UniProt Q9UBN7); assay: Inhibition of HDAC6 (unknown origin) using Boc-Lys(acetyl)-AMC as substrate preincubated for 1 hr followed by substrate addition measured after 2 hrs by fluorescence assay; in short: as §1
T1 sequence (Q9UBN7 whole entry): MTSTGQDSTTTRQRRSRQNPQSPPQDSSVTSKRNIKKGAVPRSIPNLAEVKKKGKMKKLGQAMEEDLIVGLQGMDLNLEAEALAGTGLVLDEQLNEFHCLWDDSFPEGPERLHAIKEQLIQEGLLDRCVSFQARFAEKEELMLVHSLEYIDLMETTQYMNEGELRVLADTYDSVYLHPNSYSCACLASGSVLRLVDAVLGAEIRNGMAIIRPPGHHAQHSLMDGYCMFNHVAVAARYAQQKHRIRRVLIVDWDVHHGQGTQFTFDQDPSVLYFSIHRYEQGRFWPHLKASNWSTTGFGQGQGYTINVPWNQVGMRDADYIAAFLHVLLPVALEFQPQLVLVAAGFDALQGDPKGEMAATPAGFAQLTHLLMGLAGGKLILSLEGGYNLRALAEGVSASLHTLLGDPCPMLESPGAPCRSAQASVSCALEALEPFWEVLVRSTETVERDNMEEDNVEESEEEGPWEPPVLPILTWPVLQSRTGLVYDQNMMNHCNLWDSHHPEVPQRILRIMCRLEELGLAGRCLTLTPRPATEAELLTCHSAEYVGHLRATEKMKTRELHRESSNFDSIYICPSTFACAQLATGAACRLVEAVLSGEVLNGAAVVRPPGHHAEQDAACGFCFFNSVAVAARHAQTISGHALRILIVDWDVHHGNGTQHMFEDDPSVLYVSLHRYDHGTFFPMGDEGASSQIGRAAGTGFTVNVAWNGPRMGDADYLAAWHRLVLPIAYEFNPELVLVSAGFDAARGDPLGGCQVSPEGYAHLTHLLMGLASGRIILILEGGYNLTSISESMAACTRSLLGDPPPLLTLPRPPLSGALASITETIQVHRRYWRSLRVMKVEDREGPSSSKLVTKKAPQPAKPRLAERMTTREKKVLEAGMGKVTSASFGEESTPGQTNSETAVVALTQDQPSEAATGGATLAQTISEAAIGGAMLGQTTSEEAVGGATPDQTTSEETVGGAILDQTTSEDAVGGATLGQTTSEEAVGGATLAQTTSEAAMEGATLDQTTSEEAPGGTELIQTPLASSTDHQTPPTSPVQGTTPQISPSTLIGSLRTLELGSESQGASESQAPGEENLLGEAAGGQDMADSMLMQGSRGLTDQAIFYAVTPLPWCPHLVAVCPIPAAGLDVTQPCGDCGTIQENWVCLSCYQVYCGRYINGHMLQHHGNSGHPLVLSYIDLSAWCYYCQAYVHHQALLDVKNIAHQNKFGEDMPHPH

Histone deacetylase 1 = Histone deacetylase 1 (Homo sapiens, UniProt Q13547); conditions: 0.25 to 2 uM
Chain of Histone deacetylase 1 (Q13547 whole entry, the tested form may be a part): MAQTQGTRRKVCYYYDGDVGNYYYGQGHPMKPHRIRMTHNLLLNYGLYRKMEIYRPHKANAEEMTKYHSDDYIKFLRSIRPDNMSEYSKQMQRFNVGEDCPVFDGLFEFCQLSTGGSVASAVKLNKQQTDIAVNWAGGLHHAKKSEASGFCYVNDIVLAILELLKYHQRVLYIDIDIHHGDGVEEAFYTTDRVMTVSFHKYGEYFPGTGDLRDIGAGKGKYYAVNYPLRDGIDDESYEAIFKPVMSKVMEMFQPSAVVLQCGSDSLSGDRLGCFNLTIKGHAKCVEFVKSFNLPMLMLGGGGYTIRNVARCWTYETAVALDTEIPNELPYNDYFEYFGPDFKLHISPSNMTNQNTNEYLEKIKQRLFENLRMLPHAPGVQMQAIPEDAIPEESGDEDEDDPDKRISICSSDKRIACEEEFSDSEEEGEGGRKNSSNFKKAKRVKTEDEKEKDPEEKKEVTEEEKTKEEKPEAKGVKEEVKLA

[4] = target: Matrix metalloproteinase 2/9 (Homo sapiens) (UniProt P08253+P14780); assay: Inhibition of human MMP2/C-terminal hemopexin domain truncated MMP9 up to 50 uM preincubated for 10 to 15 mins followed by substrate addition measured after 2 hrs by fluorescence assay; assay type: protein assay
Chain of Matrix metalloproteinase 2/9 (Homo sapiens) (P08253 whole entry, looked up, the tested form may be a part): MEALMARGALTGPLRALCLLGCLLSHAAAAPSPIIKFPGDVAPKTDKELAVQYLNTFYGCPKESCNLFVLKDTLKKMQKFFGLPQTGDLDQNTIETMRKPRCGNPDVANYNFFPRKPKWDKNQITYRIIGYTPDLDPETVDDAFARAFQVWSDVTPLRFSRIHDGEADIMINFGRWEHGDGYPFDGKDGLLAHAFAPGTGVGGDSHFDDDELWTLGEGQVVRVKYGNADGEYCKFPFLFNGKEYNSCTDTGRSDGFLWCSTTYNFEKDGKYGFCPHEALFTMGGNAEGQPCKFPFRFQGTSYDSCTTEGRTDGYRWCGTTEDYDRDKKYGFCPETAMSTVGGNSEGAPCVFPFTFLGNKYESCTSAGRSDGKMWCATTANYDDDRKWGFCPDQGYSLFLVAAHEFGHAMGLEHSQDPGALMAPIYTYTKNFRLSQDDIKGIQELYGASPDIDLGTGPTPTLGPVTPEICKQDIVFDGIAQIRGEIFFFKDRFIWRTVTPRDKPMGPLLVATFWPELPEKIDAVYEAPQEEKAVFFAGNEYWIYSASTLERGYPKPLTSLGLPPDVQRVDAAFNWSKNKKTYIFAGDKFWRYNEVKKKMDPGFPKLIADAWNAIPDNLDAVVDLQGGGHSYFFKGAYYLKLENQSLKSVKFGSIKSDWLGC
Chain of Matrix metalloproteinase 2/9 (Homo sapiens) (P14780 whole entry, looked up, the tested form may be a part): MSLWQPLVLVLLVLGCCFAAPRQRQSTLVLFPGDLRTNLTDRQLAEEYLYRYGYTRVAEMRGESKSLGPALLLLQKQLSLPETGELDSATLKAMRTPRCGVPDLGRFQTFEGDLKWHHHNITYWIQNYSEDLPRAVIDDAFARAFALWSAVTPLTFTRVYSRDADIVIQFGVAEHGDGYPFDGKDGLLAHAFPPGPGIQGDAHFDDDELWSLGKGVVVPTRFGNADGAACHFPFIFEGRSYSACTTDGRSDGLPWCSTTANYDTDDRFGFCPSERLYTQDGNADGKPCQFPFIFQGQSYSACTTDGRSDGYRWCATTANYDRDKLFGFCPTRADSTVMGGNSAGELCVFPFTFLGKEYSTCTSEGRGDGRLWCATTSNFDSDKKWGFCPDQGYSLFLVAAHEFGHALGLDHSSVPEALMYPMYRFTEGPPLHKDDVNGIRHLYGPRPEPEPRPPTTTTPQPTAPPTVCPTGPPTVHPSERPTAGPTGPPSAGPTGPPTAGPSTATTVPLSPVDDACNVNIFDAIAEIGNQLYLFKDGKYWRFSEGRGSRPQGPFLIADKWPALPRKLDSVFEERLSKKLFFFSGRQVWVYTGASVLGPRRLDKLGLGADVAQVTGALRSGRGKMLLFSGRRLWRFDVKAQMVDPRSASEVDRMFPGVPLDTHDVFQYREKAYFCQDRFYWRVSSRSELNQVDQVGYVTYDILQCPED
In short: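 Gelatinase kit assay: compound (100 μM stock), MMP inhibitor (40 μM stock) or activation buffer combined with MMP-2/MMP-9 in activation buffer. After 10–15 min, substrate added and incubated at 37 °C for 2 h. Fluorescence read at 320/405 nm.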

Q: `CCCNNC(=O)c1ccc(NC(=O)[C@H](Cc2c[nH]c3ccccc23)NC(=O)c2ccc(OC)cc2)cc1` was tested. Which Activity (MV4-11 [1]) did it give?
A: Active

Q: And the Activity (MV4-11 [2])?
A: Active

Q: What about the IC50 (Histone deacetylase 5) of the same molecule?
A: > 50 µM

Q: And the Activity (PC-3)?
A: Active

Q: What about the IC50 [3] of the same molecule?
A: 50 to 100 µM

Q: And the inhibition (Histone deacetylase 1)?
A: Active

Q: And the inhibition [4]?
A: inactive

Reference: ChEMBL document CHEMBL4020839, “Class I HDAC Inhibitors Display Different Antitumor Mechanism in Leukemia and Prostatic Cancer Cells Depending on Their p53 Status” (J Med Chem, 2018)
